From article PMC6045484 (ACS Omega, 2018)
In brackets after ≈: the same amount, converted by molar mass.

Key:
P. falciparum (D6) = assay: in vitro antimalarial activity, plasmodial LDH; type: cell-based, Plasmodium falciparum; settings: Plasmodium falciparum, D6, 72 h, read-out: P. falciparum (D6) IC50
P. falciparum (W2) = assay: in vitro antimalarial activity, plasmodial LDH; type: cell-based, Plasmodium falciparum; settings: Plasmodium falciparum, W2, 72 h, read-out: P. falciparum (W2) IC50, CQ-resistant W2 strain, 72 h
In short: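 P. falciparum-infected erythrocytes (2% parasitemia, 2% hematocrit) in RPMI 1640 with 10% human serum and 60 μg/mL amikacin. Exposed to test compound dilutions for 72 h at 37 °C under 90% N2/5% O2/5% CO2. LDH measured with Malstat reagent (30 min, room temperature), then NBT/PES for 1 h in the dark, stopped with 5% acetic acid, read at 650 nm. IC50 from dose-response curves.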

[1] = test system: SK-MEL, KB, BT-549, SK-OV-3, VERO and LLC-PK1 cells; assay: cytotoxicity, neutral red uptake assay; type: cell-based, mammalian; settings: highest test concentration 4760 ng/mL
In short: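 Cells seeded at 25 000/well and allowed 24 h to reach confluence. Test compound was then added and incubated 48 h. Viable cells were counted by a modified neutral red uptake method. The panel was four human cancer lines and two noncancerous mammalian kidney lines. Doxorubicin served as positive control and DMSO as negative control.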

[2] = test system: L. donovani promastigotes; assay: in vitro antileishmanial activity, alamarBlue assay; type: cell-based, Leishmania donovani; settings: Leishmania donovani, 48 h; for IC50: read-out: L. donovani IC50, promastigotes, 48 h; for IC90: read-out: L. donovani IC90, promastigotes, 48 h
C. albicans ATCC90028 = assay: in vitro antifungal activity; type: cell-based, Candida albicans; settings: Candida albicans; for IC50: ATCC90028, read-out: C. albicans IC50; for MFC: ATCC90028, read-out: C. albicans MFC; for MIC: ATCC90028, read-out: C. albicans MIC
In short: (§1)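 Modified NCCLS broth method in Sabouraud dextrose. Inoculum set by OD630 to 1.5 × 10^3 CFU/mL. Test compound serially diluted in 20% DMSO/saline, duplicate wells, up to 20 μg/mL. Incubated 70–74 h at 35 °C; 530 nm read before and after. IC50 is 50% growth inhibition; MIC is no detectable growth. MFC from clear wells subcultured on agar. Amphotericin B control.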

C. neoformans ATCC90113 = assay: in vitro antifungal activity; type: cell-based, Cryptococcus neoformans; settings: Cryptococcus neoformans; for IC50: ATCC90113, read-out: C. neoformans IC50; for MFC: ATCC90113, read-out: C. neoformans MFC; for MIC: ATCC90113, read-out: C. neoformans MIC
In short: as §1

A. fumigatus ATCC 90906 = assay: in vitro antifungal activity; type: cell-based, Aspergillus fumigatus; settings: Aspergillus fumigatus; for IC50: ATCC90906, read-out: A. fumigatus IC50; for MFC: ATCC90906, read-out: A. fumigatus MFC; for MIC: ATCC90906, read-out: A. fumigatus MIC
In short: as §1

SA (ATCC29213) = assay: in vitro antibacterial activity; type: cell-based; settings: Staphylococcus aureus; for IC50: ATCC29213, read-out: IC50 (concentration that affords 50% growth inhibition), SA; for MBC: ATCC29213, read-out: MBC (minimum bactericidal concentration), SA; for MIC: ATCC29213, read-out: MIC, SA
In short: (§2)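 Test compound serially diluted in 20% DMSO/saline and plated in duplicate, up to 20 μg/mL. Inoculum in cation-adjusted Mueller–Hinton broth, pH 7.3, set by OD630 to 5 × 10^5 CFU/mL. Incubated 16–20 h at 35 °C; 530 nm read before and after. IC50 is 50% growth inhibition; MIC is no detectable growth. MBC from clear wells subcultured on agar. Ciprofloxacin control.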

MRSA (ATCC33591) = assay: in vitro antibacterial activity; type: cell-based, methicillin-resistant Staphylococcus aureus; settings: Staphylococcus aureus, ATCC33591|MRSA, read-out: MIC, MRSA
In short: as §2

[3] = test system: M. intracellulare (ATCC23068); assay: in vitro antibacterial activity, modified alamarBlue procedure; type: cell-based, Mycobacterium intracellulare; settings: Mycobacterium intracellulare; for IC50: ATCC23068, read-out: IC50 (concentration that affords 50% growth inhibition), M. intracellulare; for MBC: ATCC23068, read-out: MBC (minimum bactericidal concentration), M. intracellulare; for MIC: ATCC23068, read-out: MIC, M. intracellulare
In short: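 Modified alamarBlue microplate method. Test compound serially diluted in 20% DMSO/saline, duplicate wells, up to 20 μg/mL. Inoculum 2.0 × 10^6 CFU/mL in Middlebrook 7H9 with OADC, pH 7.3, containing 5% alamarBlue. Incubated 70–74 h at 37 °C, 10% CO2; fluorescence 544ex/590em read before and after. MIC: no blue-to-pink change. MBC by subculturing blue wells on agar. Ciprofloxacin control.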

Row | SMILES | IC50 (P. falciparum (D6)) [µg/mL] | IC50 (P. falciparum (W2)) [µg/mL] | cytotoxicity CTX [1] | IC50 [2] [µg/mL] | IC50 (C. albicans ATCC90028) [µg/mL] | MFC (C. albicans ATCC90028) [µg/mL] | MIC (C. albicans ATCC90028) [µg/mL] | IC50 (C. neoformans ATCC90113) [µg/mL] | MFC (C. neoformans ATCC90113) [µg/mL] | MIC (C. neoformans ATCC90113) [µg/mL] | IC50 (A. fumigatus ATCC 90906) [µg/mL] | MFC (A. fumigatus ATCC 90906) [µg/mL] | MIC (A. fumigatus ATCC 90906) [µg/mL] | IC50 (SA (ATCC29213)) [µg/mL] | MBC (SA (ATCC29213)) [µg/mL] | MIC (SA (ATCC29213)) [µg/mL] | MIC (MRSA (ATCC33591)) [µg/mL] | IC50 [3] [µg/mL] | MBC [3] [µg/mL] | MIC [3] [µg/mL] | other results
1 | CCCCCCOc1c(OC)cc(NC(C)CCCN)c2nc(C(C)(C)C)cc(C)c12 (stereo not drawn) [compound 52, N^4-(5-Hexyloxy-2-tert-butyl-6-methoxy-4-methylquinolin-8-yl)pentane-1,4-diamine] | > 4.76 | > 4.76 | NC (NC, not cytotoxic up to 4760 ng/mL (4.76 μg/mL)) | 1.77 (≈ 4.12 µM) | 5.91 (≈ 13.8 µM) | 10 (≈ 23.3 µM) | 10 (≈ 23.3 µM) | 0.84 (≈ 1.96 µM) | 2.5 (≈ 5.82 µM) | 1.25 (≈ 2.91 µM) | 19 (≈ 44.2 µM) | > 20 | > 20 | 2.83 (≈ 6.59 µM) | 5 (≈ 11.6 µM) | 5 (≈ 11.6 µM) | 5 (≈ 11.6 µM) | 3.43 (≈ 7.98 µM) | 5 (≈ 11.6 µM) | 5 (≈ 11.6 µM) | IC90 [2]: 2.55 µg/mL (≈ 5.94 µM)
2 | CCCCCCCOc1c(OC)cc(NC(C)CCCN)c2nc(C(C)(C)C)cc(C)c12 (stereo not drawn) [compound 53, N^4-(5-Heptyloxy-2-tert-butyl-6-methoxy-4-methylquinolin-8-yl)pentane-1,4-diamine] | 2 (≈ 4.51 µM) | 1.3 (≈ 2.93 µM) | NC (NC, not cytotoxic up to 4760 ng/mL (4.76 μg/mL)) | 0.84 (≈ 1.89 µM) | 5.06 (≈ 11.4 µM) | 10 (≈ 22.5 µM) | 10 (≈ 22.5 µM) | 0.67 (≈ 1.51 µM) | 1.25 (≈ 2.82 µM) | 1.25 (≈ 2.82 µM) | 19.3 (≈ 43.5 µM) | > 20 | > 20 | 1.33 (≈ 3 µM) | 5 (≈ 11.3 µM) | 2.5 (≈ 5.63 µM) | 2.5 (≈ 5.63 µM) | 3.12 (≈ 7.03 µM) | 5 (≈ 11.3 µM) | 5 (≈ 11.3 µM) | IC90 [2]: 1.95 µg/mL (≈ 4.4 µM)
3 | CCCCCCCCOc1c(OC)cc(NC(C)CCCN)c2nc(C(C)(C)C)cc(C)c12 (stereo not drawn) [compound 54, N^4-(5-Octyloxy-2-tert-butyl-6-methoxy-4-methylquinolin-8-yl)pentane-1,4-diamine] | > 4.76 | > 4.76 | NC (NC, not cytotoxic up to 4760 ng/mL (4.76 μg/mL)) | 9.74 (≈ 21.3 µM) | > 20 | > 20 | > 20 | 9.96 (≈ 21.8 µM) | > 20 | > 20 | > 20 | > 20 | > 20 | > 20 | > 20 | > 20 | > 20 | 18.6 (≈ 40.6 µM) | > 20 | > 20 | IC90 [2]: 15.6 µg/mL (≈ 34 µM)
4 | CCCCCCOc1c(OC)cc(NC(C)CCCNC(=O)C(N)CCCNC(=N)N)c2nc(C(C)(C)C)ccc12 (stereo not drawn) [compound 101, 2-Amino-N-(4-(2-tert-butyl-5-(hexyloxy)-6-methoxyquinolin-8-ylamino)pentyl)-5-guanidinopentanamide] | 0.8 (≈ 1.4 µM) | 0.33 (≈ 0.577 µM) | NC (NC, not cytotoxic up to 4760 ng/mL (4.76 μg/mL)) | – | > 20 | > 20 | > 20 | 14.3 (≈ 25 µM) | > 20 | > 20 | > 20 | > 20 | > 20 | 8.87 (≈ 15.5 µM) | > 20 | > 20 | > 20 | 18.4 (≈ 32.2 µM) | > 20 | 20 (≈ 35 µM) | –
5 | CCCCCCCOc1c(OC)cc(NC(C)CCCNC(=O)C(N)CCCCN)c2nc(C(C)(C)C)ccc12 (stereo not drawn) [compound 109, 2,6-Diamino-N-(4-(2-tert-butyl-5-(heptyloxy)-6-methoxyquinolin-8-ylamino)-pentyl)hexanamide] | 0.8 (≈ 1.43 µM) | 0.68 (≈ 1.22 µM) | NC (NC, not cytotoxic up to 4760 ng/mL (4.76 μg/mL)) | – | > 20 | > 20 | > 20 | > 20 | > 20 | > 20 | > 20 | > 20 | > 20 | > 20 | > 20 | > 20 | > 20 | > 20 | > 20 | > 20 | –
6 | CCCCCCCOc1c(OC)cc(NC(C)CCCNC(=O)C(N)CCCN)c2nc(C(C)(C)C)ccc12 (stereo not drawn) [compound 110, 2,5-Diamino-N-(4-(2-tert-butyl-5-(heptyloxy)-6-methoxyquinolin-8-ylamino)-pentyl)pentanamide] | 3.2 (≈ 5.88 µM) | 1.6 (≈ 2.94 µM) | NC (NC, not cytotoxic up to 4760 ng/mL (4.76 μg/mL)) | – | > 20 | > 20 | > 20 | > 20 | > 20 | > 20 | > 20 | > 20 | > 20 | > 20 | > 20 | > 20 | > 20 | > 20 | > 20 | > 20 | –
